Data taken from ChEMBL document CHEMBL1629670, “In vitro activities of retigeric acid B alone and in combination with azole antifungal agents against Candida albicans” (2009).
≈ marks a conversion by molar mass, not a printed value. One block for each compound: values may come before it. Calls of active or inactive are those of the source. The calls are words filed in the database; no cut-off is given here.

Experiments:
Candida albicans [1] = experiment: Antifungal activity against Candida albicans CA132 after 48 hrs by broth microdilution method; format: functional; details: CA132, 48 h
Summary of the method: (§1)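 CLSI M27-A2 broth microdilution of clinical isolates in RPMI 1640 buffered to pH 7.0 with 0.165 M MOPS. Final inoculum 0.5 x 10^3 to 2.5 x 10^3 cells/ml, incubated 35°C for 48 h. Growth read as OD490 with background subtracted. MIC taken as the lowest drug concentration giving 80% growth reduction versus drug-free control. Run in triplicate.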

Candida albicans [2] = experiment: Antifungal activity against Candida albicans CA127 after 48 hrs by broth microdilution method; format: functional; details: CA127, 48 h; summary of the method: as §1
Candida albicans [3] = experiment: Antifungal activity against Candida albicans CA1 after 48 hrs by broth microdilution method; format: functional; details: CA1, 48 h; summary of the method: as §1
Candida albicans [4] = experiment: Antifungal activity against Candida albicans CA135 after 48 hrs by broth microdilution method; format: functional; details: CA135, 48 h; summary of the method: as §1
Candida albicans [5] = experiment: Antifungal activity against Candida albicans CA3 after 48 hrs by broth microdilution method; format: functional; details: CA3, 48 h; summary of the method: as §1
Candida albicans [6] = experiment: Antifungal activity against Candida albicans CA10 after 48 hrs by broth microdilution method; format: functional; details: CA10, 48 h; summary of the method: as §1
Candida albicans [7] = experiment: Antifungal activity against Candida albicans CA137 after 48 hrs by broth microdilution method; format: functional; details: CA137, 48 h; summary of the method: as §1
Candida albicans [8] = experiment: Antifungal activity against Candida albicans CA4 after 48 hrs by broth microdilution method; format: functional; details: CA4, 48 h; summary of the method: as §1
Candida albicans [9] = experiment: Antifungal activity against Candida albicans CA138 after 48 hrs by broth microdilution method; format: functional; details: CA138, 48 h; summary of the method: as §1
Candida albicans [10] = experiment: Antifungal activity against Candida albicans CA2 after 48 hrs by broth microdilution method; format: functional; details: CA2, 48 h; summary of the method: as §1
Candida albicans [11] = experiment: Antifungal activity against Candida albicans CA137 after 48 hrs by broth microdilution method in presence of fluconazole; format: functional
Summary of the method: (§2)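 Checkerboard broth microdilution (CLSI M27-A2) on clinical isolates in RPMI 1640 buffered to pH 7.0 with 0.165 M MOPS. Final inoculum was 0.5 x 10^3 to 2.5 x 10^3 CFU/ml. RAB was tested at 0.25–16 µg/ml against FLC at 0.008–8 µg/ml, or against KCZ or ITR at 0.001–1 µg/ml. Plates ran 48 h at 35°C, read by background-subtracted OD490. MIC was taken at 80% growth reduction versus drug-free control. Run in triplicate.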

Candida albicans [12] = experiment: Antifungal activity against Candida albicans CA4 after 48 hrs by broth microdilution method in presence of ketoconazole; format: functional; summary of the method: as §2
Candida albicans [13] = experiment: Antifungal activity against Candida albicans CA3 after 48 hrs by broth microdilution method in presence of ketoconazole; format: functional; summary of the method: as §2
Candida albicans [14] = experiment: Antifungal activity against Candida albicans CA1 after 48 hrs by broth microdilution method in presence of ketoconazole; format: functional; summary of the method: as §2
Candida albicans [15] = experiment: Antifungal activity against Candida albicans CA132 after 48 hrs by broth microdilution method in presence of ketoconazole; format: functional; summary of the method: as §2
Candida albicans [16] = experiment: Antifungal activity against Candida albicans CA3 after 48 hrs by broth microdilution method in presence of itraconazole; format: functional; summary of the method: as §2
Candida albicans [17] = experiment: Antifungal activity against Candida albicans CA135 after 48 hrs by broth microdilution method in presence of ketoconazole; format: functional; summary of the method: as §2
Candida albicans [18] = experiment: Antifungal activity against Candida albicans CA10 assessed as log reduction in fungal burden at 8 ug/ml after 48 hrs by time kill analysis in presence of ketoconazole; format: functional, organism-based
Summary of the method: (§3)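 Time-kill on CA10 in RPMI 1640 starting at 10^5 CFU/ml. Treatments were RAB 8 µg/ml combined with FLC 8 µg/ml, ITR 8 µg/ml or KCZ 2 µg/ml; DMSO <1%; drug-free growth control. Samples were taken before treatment and at 6, 12, 24 and 48 h, then diluted, plated and counted after 48 h at 35°C.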

Candida albicans [19] = experiment: Antifungal activity against Candida albicans CA127 after 48 hrs by broth microdilution method in presence of ketoconazole; format: functional; summary of the method: as §2
Candida albicans [20] = experiment: Antifungal activity against Candida albicans CA4 after 48 hrs by broth microdilution method in presence of fluconazole; format: functional; summary of the method: as §2
Candida albicans [21] = experiment: Antifungal activity against Candida albicans CA127 after 48 hrs by broth microdilution method in presence of fluconazole; format: functional; summary of the method: as §2
Candida albicans [22] = experiment: Antifungal activity against Candida albicans CA2 after 48 hrs by broth microdilution method in presence of itraconazole; format: functional; summary of the method: as §2
Candida albicans [23] = experiment: Antifungal activity against Candida albicans CA138 after 48 hrs by broth microdilution method in presence of itraconazole; format: functional; summary of the method: as §2
Candida albicans [24] = experiment: Antifungal activity against Candida albicans CA1 after 48 hrs by broth microdilution method in presence of itraconazole; format: functional; summary of the method: as §2
Candida albicans [25] = experiment: Antifungal activity against Candida albicans CA10 assessed as log reduction in fungal burden at 8 ug/ml after 48 hrs by time kill analysis in presence of itraconazole; format: functional, organism-based; summary of the method: as §3
Candida albicans [26] = experiment: Antifungal activity against Candida albicans CA135 after 48 hrs by broth microdilution method in presence of fluconazole; format: functional; summary of the method: as §2
Candida albicans [27] = experiment: Antifungal activity against Candida albicans CA3 after 48 hrs by broth microdilution method in presence of fluconazole; format: functional; summary of the method: as §2
Candida albicans [28] = experiment: Antifungal activity against Candida albicans CA135 after 48 hrs by broth microdilution method in presence of itraconazole; format: functional; summary of the method: as §2
Candida albicans [29] = experiment: Antifungal activity against Candida albicans CA1 after 48 hrs by broth microdilution method in presence of fluconazole; format: functional; summary of the method: as §2
Candida albicans [30] = experiment: Antifungal activity against Candida albicans CA2 after 48 hrs by broth microdilution method in presence of fluconazole; format: functional; summary of the method: as §2
Candida albicans [31] = experiment: Antifungal activity against Candida albicans CA127 after 48 hrs by broth microdilution method in presence of itraconazole; format: functional; summary of the method: as §2
Candida albicans [32] = experiment: Antifungal activity against Candida albicans CA4 after 48 hrs by broth microdilution method in presence of itraconazole; format: functional; summary of the method: as §2
Candida albicans [33] = experiment: Antifungal activity against Candida albicans CA10 assessed as log reduction in fungal burden at 8 ug/ml after 48 hrs by time kill analysis in presence of fluconazole; format: functional, organism-based; summary of the method: as §3
Candida albicans [34] = experiment: Antifungal activity against Candida albicans CA2 after 48 hrs by broth microdilution method in presence of ketoconazole; format: functional; summary of the method: as §2
Candida albicans [35] = experiment: Antifungal activity against Candida albicans CA138 after 48 hrs by broth microdilution method in presence of ketoconazole; format: functional; summary of the method: as §2
Candida albicans [36] = experiment: Antifungal activity against Candida albicans CA10 assessed as cell viability after 2 hrs by XTT reduction assay in presence of ketoconazole; format: functional, organism-based
Summary of the method: (§4)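 Viability was read on CA10 time-kill cultures grown in RPMI 1640 from 10^5 CFU/ml. Treatments were RAB 8 µg/ml plus FLC 8 µg/ml, ITR 8 µg/ml or KCZ 2 µg/ml, with DMSO <1%. At each sampling time a 100-µl aliquot got XTT-menadione (final 0.25 mg/ml and 5 µM) and was held in the dark up to 2 h at 35°C. Formazan was read at 490 nm; triplicate means.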

Candida albicans [37] = experiment: Antifungal activity against Candida albicans CA132 after 48 hrs by broth microdilution method in presence of fluconazole; format: functional; summary of the method: as §2
Candida albicans [38] = experiment: Antifungal activity against Candida albicans CA132 after 48 hrs by broth microdilution method in presence of itraconazole; format: functional; summary of the method: as §2
Candida albicans [39] = experiment: Antifungal activity against Candida albicans CA10 assessed as cell viability after 2 hrs by XTT reduction assay in presence of fluconazole; format: functional, organism-based; summary of the method: as §4
Candida albicans [40] = experiment: Antifungal activity against Candida albicans CA10 after 48 hrs by broth microdilution method in presence of ketoconazole; format: functional; summary of the method: as §2
Candida albicans [41] = experiment: Antifungal activity against Candida albicans CA137 after 48 hrs by broth microdilution method in presence of ketoconazole; format: functional; summary of the method: as §2
Candida albicans [42] = experiment: Antifungal activity against Candida albicans CA10 after 48 hrs by broth microdilution method in presence of itraconazole; format: functional; summary of the method: as §2
Candida albicans [43] = experiment: Antifungal activity against Candida albicans CA138 after 48 hrs by broth microdilution method in presence of fluconazole; format: functional; summary of the method: as §2
Candida albicans [44] = experiment: Antifungal activity against Candida albicans CA137 after 48 hrs by broth microdilution method in presence of itraconazole; format: functional; summary of the method: as §2
Candida albicans [45] = experiment: Antifungal activity against Candida albicans CA10 after 48 hrs by broth microdilution method in presence of fluconazole; format: functional; summary of the method: as §2
Candida albicans [46] = experiment: Antifungal activity against Candida albicans CA10 assessed as cell viability after 2 hrs by XTT reduction assay in presence of itraconazole; format: functional, organism-based; summary of the method: as §4

SMILES: CC(=O)N1CCN(c2ccc(OCC3COC(Cn4ccnc4)(c4ccc(Cl)cc4Cl)O3)cc2)CC1 (stereo unspecified) [KETOCONAZOLE]
MIC (Candida albicans [1]): 0.031 µg/mL (≈ 0.0583 µM) | MIC (Candida albicans [2]): 0.031 µg/mL (≈ 0.0583 µM) | MIC (Candida albicans [3]): 0.031 µg/mL (≈ 0.0583 µM) | MIC (Candida albicans [4]): 16 µg/mL (≈ 30.1 µM) | MIC (Candida albicans [5]): 0.062 µg/mL (≈ 0.117 µM) | MIC (Candida albicans [6]): 16 µg/mL (≈ 30.1 µM) | MIC (Candida albicans [7]): 16 µg/mL (≈ 30.1 µM) | MIC (Candida albicans [8]): 0.062 µg/mL (≈ 0.117 µM) | MIC (Candida albicans [9]): 16 µg/mL (≈ 30.1 µM) | MIC (Candida albicans [10]): 0.016 µg/mL (≈ 0.0301 µM)

MIC (Candida albicans [1]): 8 µg/mL (≈ 15.9 µM) | MIC (Candida albicans [2]): 16 µg/mL (≈ 31.8 µM) | MIC (Candida albicans [3]): 8 µg/mL (≈ 15.9 µM) | MIC (Candida albicans [4]): 16 µg/mL (≈ 31.8 µM) | MIC (Candida albicans [5]): 16 µg/mL (≈ 31.8 µM) | MIC (Candida albicans [6]): 16 µg/mL (≈ 31.8 µM) | MIC (Candida albicans [7]): 16 µg/mL (≈ 31.8 µM) | MIC (Candida albicans [8]): 8 µg/mL (≈ 15.9 µM) | MIC (Candida albicans [9]): 8 µg/mL (≈ 15.9 µM) | MIC (Candida albicans [10]): 16 µg/mL (≈ 31.8 µM)
SMILES: CC(C)[C@H]1CC[C@@H]2[C@]1(C)CC[C@]1(C)[C@H]3CC[C@@H]4[C@](C(=O)O)(C[C@@H](O)[C@H](O)[C@@]4(C)C(=O)O)C3=CC[C@@]21C [RETIGERIC ACID B]
fractional inhibitory concentration index (FICI) (Candida albicans [11]): 0.252 | fractional inhibitory concentration index (FICI) (Candida albicans [12]): 0.75 | fractional inhibitory concentration index (FICI) (Candida albicans [13]): 0.25 | fractional inhibitory concentration index (FICI) (Candida albicans [14]): 0.375 | fractional inhibitory concentration index (FICI) (Candida albicans [15]): 0.625 | fractional inhibitory concentration index (FICI) (Candida albicans [16]): 0.375 | fractional inhibitory concentration index (FICI) (Candida albicans [17]): 0.125 | Activity (Candida albicans [18]): Active | fractional inhibitory concentration index (FICI) (Candida albicans [19]): 0.625 | fractional inhibitory concentration index (FICI) (Candida albicans [20]): 0.625 | fractional inhibitory concentration index (FICI) (Candida albicans [21]): 0.5 | fractional inhibitory concentration index (FICI) (Candida albicans [22]): 0.375 | fractional inhibitory concentration index (FICI) (Candida albicans [23]): 0.254 | fractional inhibitory concentration index (FICI) (Candida albicans [24]): 0.75 | Activity (Candida albicans [25]): Active | fractional inhibitory concentration index (FICI) (Candida albicans [26]): 0.127 | fractional inhibitory concentration index (FICI) (Candida albicans [27]): 0.5 | fractional inhibitory concentration index (FICI) (Candida albicans [28]): 0.254 | fractional inhibitory concentration index (FICI) (Candida albicans [29]): 0.5 | fractional inhibitory concentration index (FICI) (Candida albicans [30]): 0.25 | fractional inhibitory concentration index (FICI) (Candida albicans [31]): 0.375 | fractional inhibitory concentration index (FICI) (Candida albicans [32]): 0.625 | Activity (Candida albicans [33]): Active | fractional inhibitory concentration index (FICI) (Candida albicans [34]): 0.253 | fractional inhibitory concentration index (FICI) (Candida albicans [35]): 0.254 | Activity (Candida albicans [36]): Active | fractional inhibitory concentration index (FICI) (Candida albicans [37]): 0.75 | fractional inhibitory concentration index (FICI) (Candida albicans [38]): 0.75 | Activity (Candida albicans [39]): Active | fractional inhibitory concentration index (FICI) (Candida albicans [40]): 0.254 | fractional inhibitory concentration index (FICI) (Candida albicans [41]): 0.25 | fractional inhibitory concentration index (FICI) (Candida albicans [42]): 0.252 | fractional inhibitory concentration index (FICI) (Candida albicans [43]): 0.252 | fractional inhibitory concentration index (FICI) (Candida albicans [44]): 0.258 | fractional inhibitory concentration index (FICI) (Candida albicans [45]): 0.126 | Activity (Candida albicans [46]): Active
